From ChEMBL document CHEMBL5661974, “Pharmacologic characterization of a potent inhibitor of class I phosphatidylinositide 3-kinases” (Cancer Res, 2007)
Calls of active or inactive are those of the source. No cut-off for these calls is given here.

Assays:
[1] = Tmax in BALB/C mouse liver at 2.5 mg/kg, iv by LC-MS/MS analysis; format: ADME, organism-based
Outline: (§1)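 Female BALB/c mice, 6–8 weeks old, given 2.5 mg/kg i.v. in 10% DMSO, 0.5% Tween 20 in saline. Plasma came from serial bleeds; tissues were homogenized in 2 or 3 volumes PBS. Samples were methanol-precipitated with an analogue internal standard, then LC-MS/MS by multiple reaction monitoring against an 8-point external calibration of 2–20,000 nmol/L. Parameters came from WinNonlin noncompartmental analysis, model 201 for plasma and model 200 for tissues.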

[2] = system: U-87 MG; experiment: Inhibition of recombinant PI3K in human U-87MG cells assessed as phosphorylation of AKT at Thr308 at 5 times of GI50 concentration within 15 mins treatment by immunoblot analysis; format: cell-based
[3] = Cmax in BALB/C mouse kidney at 2.5 mg/kg, iv by LC-MS/MS analysis; format: ADME, organism-based; outline: as §1
[4] = system: HCT-116; experiment: Antitumor activity against PIK3CA mutant human HCT-116 cells xenografted female Ncr model assessed as T/C at 30 mg/kg, ip administered twice a daily for 21 days relative to control; format: functional; conditions: time 21 day
[5] = AUClast in BALB/C mouse liver at 2.5 mg/kg, iv by LC-MS/MS analysis; format: ADME, organism-based; outline: as §1
[6] = system: MDA-MB-468; experiment: Antitumor activity against PTEN null human MDA-MB-468 cells xenografted female Ncr model assessed as T/C at 70 mg/kg, ip administered once a daily for 40 days relative to control; format: functional; conditions: time 40 day
[7] = system: U-87 MG; conditions: Homo sapiens, time 4.0 hrs
[8] = system: U-87 MG; experiment: Inhibition of cell migration in human U-87MG cells at 50 nmol/L incubated for 16 to 24 hrs by transwell assay relative to control; format: functional, U-87MG ATCC; conditions: time 16-24 hrs
[9] = system: MDA-MB-435; experiment: Antitumor activity against ERB-B2 overexpressing human MDA-MB-435 cells xenografted female Ncr model assessed as T/C at 30 mg/kg, ip administered once a daily for 14 days relative to control; format: functional; conditions: time 14 day
[10] = system: HCT-116; experiment: Antiproliferative activity against human HCT-116 cells harboring PI3KCA mutant assessed as cell growth inhibition incubated for 96 hrs by SRB assay; format: functional
[11] = Volume of distribution in BALB/C mouse plasma at 2.5 mg/kg, iv by LC-MS/MS analysis; format: ADME, organism-based; outline: as §1
[12] = system: U-87 MG; experiment: Antitumor activity against PTEN null human U-87MG cells xenografted female Ncr model assessed as body weight loss at 40 mg/kg, ip administered daily for 14 days relative to control; conditions: time 14 day
[13] = Half life in BALB/C mouse kidney at 2.5 mg/kg, iv by LC-MS/MS analysis; format: ADME, organism-based; outline: as §1
[14] = Drug metabolism in mouse microsomes incubated for 30 mins by LC-MS/MS analysis; format: ADME, Microsome; conditions: read-out: Drug metabolism
Outline: (§2)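 Mouse or human microsomes incubated 30 min with inhibitor at 1 or 10 μmol/L. Metabolite detection by LC-MS/MS on an ion trap, with a 10–90% methanol gradient over 6 min and scan range 50–1,000 amu.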

[15] = Toxicity in human OVCAR-3 cells xenografted female Ncr model at 15 to 30 mg/kg, ip administered daily for 15 days; format: organism-based; conditions: in vivo, 360 h, dose 15-30 mg/kg, time 15 day
[16] = system: MDA-MB-468; experiment: Antitumor activity against PTEN null human MDA-MB-468 cells xenografted female Ncr model assessed as T/C at 40 mg/kg, ip administered once a daily for 40 days relative to control; format: functional; conditions: time 40 day
[17] = Cmax in BALB/C mouse liver at 2.5 mg/kg, iv by LC-MS/MS analysis; format: ADME, organism-based; outline: as §1
[18] = Cmax in BALB/C mouse plasma at 2.5 mg/kg, iv by LC-MS/MS analysis; format: ADME, organism-based; outline: as §1
[19] = system: MDA-MB-435; experiment: Antiproliferative activity against human MDA-MB-435 cells harboring AKT assessed as cell growth inhibition incubated for 96 hrs by SRB assay; format: functional
[20] = system: U-87 MG; experiment: Antitumor activity against PTEN null human U-87MG cells xenografted female Ncr model assessed as T/C at 70 mg/kg, ip administered once a daily for 14 days relative to control; format: functional, U-87MG ATCC; conditions: time 14 day
[21] = Half life in BALB/C mouse spleen at 2.5 mg/kg, iv by LC-MS/MS analysis; format: ADME, organism-based; outline: as §1
[22] = system: PC-3; experiment: Antitumor activity against PTEN null human PC-3 cells xenografted male Ncr model assessed as body weight loss at 30 mg/kg, ip administered once a daily for 14 days relative to control; conditions: time 14 day
[23] = Tmax in BALB/C mouse spleen at 2.5 mg/kg, iv by LC-MS/MS analysis; format: ADME, organism-based; outline: as §1
[24] = system: HCT-116; experiment: Antitumor activity against PIK3CA mutant human HCT-116 cells xenografted female Ncr model assessed as T/C at 30 mg/kg, ip administered once a daily for 21 days relative to control; format: functional; conditions: time 21 day
[25] = system: PC-3; experiment: Antitumor activity against PTEN null human PC-3 cells xenografted male Ncr model assessed as T/C at 30 mg/kg, ip administered twice a daily for 14 days relative to control; format: functional; conditions: time 14 day
[26] = Half life in BALB/C mouse plasma at 2.5 mg/kg, iv by LC-MS/MS analysis; format: ADME, organism-based; outline: as §1
[27] = Tmax in BALB/C mouse kidney at 2.5 mg/kg, iv by LC-MS/MS analysis; format: ADME, organism-based; outline: as §1
[28] = system: U-87 MG; experiment: Antitumor activity against PTEN null human U-87MG cells xenografted female Ncr model assessed as body weight loss at 70 mg/kg, ip administered daily for 14 days relative to control; conditions: time 14 day
[29] = AUClast in BALB/C mouse kidney at 2.5 mg/kg, iv by LC-MS/MS analysis; format: ADME, organism-based; outline: as §1
[30] = system: HCT-116; experiment: Antitumor activity against PIK3CA mutant human HCT-116 cells xenografted female Ncr model assessed as body weight loss at 30 mg/kg, ip administered once a daily for 14 days relative to control; conditions: time 14 day
[31] = AUClast in BALB/C mouse spleen at 2.5 mg/kg, iv by LC-MS/MS analysis; format: ADME, organism-based; outline: as §1
[32] = system: U-87 MG; experiment: Antiproliferative activity against human U-87MG cells harboring PTEN deletion assessed as cell growth inhibition incubated for 96 hrs by SRB assay; format: functional, U-87MG ATCC
[33] = Cmax in BALB/C mouse spleen at 2.5 mg/kg, iv by LC-MS/MS analysis; format: ADME, organism-based; outline: as §1
[34] = system: OVCAR-3; conditions: Homo sapiens, dose 100.0 mg/kg, route ip, time 750.0 min
[35] = Drug metabolism in human microsomes incubated for 30 mins by LC-MS/MS analysis; format: ADME, Microsome; conditions: read-out: Drug metabolism; outline: as §2
[36] = AUClast in BALB/C mouse plasma at 2.5 mg/kg, iv by LC-MS/MS analysis; format: ADME, organism-based; outline: as §1
[37] = system: OVCAR-3; experiment: Antitumor activity against human OVCAR-3 cells xenografted female Ncr model assessed as T/C at 15 mg/kg, ip administered daily for 15 days relative to control; format: functional; conditions: time 15 day

**Q.** Which Tmax [1] does the source give for `Oc1cccc(-c2nc(N3CCOCC3)c3oc4ncccc4c3n2)c1` [PI-103] here?
**A.** 4.98 min

**Q.** What about the inhibition [2] of the same compound?
**A.** Active

**Q.** And the Cmax [3]?
**A.** 2.02 µM

**Q.** And the T/C [4]?
**A.** 48%

**Q.** And the AUC(0-t) [5]?
**A.** 802 nM·h

**Q.** What about the T/C [6] of the same compound?
**A.** 47.2%

**Q.** What about the inhibition [7] of the same compound?
**A.** Active

**Q.** And the inhibition at 0.05 µM [8]?
**A.** 44%

**Q.** What about the T/C [9] of the same compound?
**A.** 85%

**Q.** What about the GI50 [10] of the same compound?
**A.** 0.93 µM

**Q.** And the Vd [11]?
**A.** 0.2 L

**Q.** And the Body weight loss [12]?
**A.** <15%

**Q.** What about the half-life [13] of the same compound?
**A.** 54 min

**Q.** What about the metabolised at 0.5 h [14] of the same compound?
**A.** > 70%

**Q.** What about the Activity [15] of the same compound?
**A.** Toxic

**Q.** And the T/C [16]?
**A.** 52.8%

**Q.** What about the Cmax [17] of the same compound?
**A.** 0.801 µM

**Q.** What about the Cmax [18] of the same compound?
**A.** 4.17 µM

**Q.** And the GI50 [19]?
**A.** 0.13 µM

**Q.** What about the T/C [20] of the same compound?
**A.** 45.8%

**Q.** What about the half-life [21] of the same compound?
**A.** 78 min

**Q.** What about the Body weight loss [22] of the same compound?
**A.** <15%

**Q.** And the Tmax [23]?
**A.** 4.98 min

**Q.** What about the T/C [24] of the same compound?
**A.** 98.6%

**Q.** And the T/C [25]?
**A.** 43.3%

**Q.** And the half-life [26]?
**A.** 42 min

**Q.** What about the Tmax [27] of the same compound?
**A.** 4.98 min

**Q.** And the Body weight loss [28]?
**A.** <15%

**Q.** What about the AUC(0-t) [29] of the same compound?
**A.** 453 nM·h

**Q.** What about the Body weight loss [30] of the same compound?
**A.** <15%

**Q.** And the AUC(0-t) [31]?
**A.** 406 nM·h

**Q.** And the GI50 [32]?
**A.** 0.18 µM

**Q.** And the Cmax [33]?
**A.** 1.36 µM

**Q.** What about the inhibition [34] of the same compound?
**A.** Active

**Q.** And the metabolised at 0.5 h [35]?
**A.** > 70%

**Q.** What about the AUC(0-t) [36] of the same compound?
**A.** 624 nM·h

**Q.** What about the T/C [37] of the same compound?
**A.** 61%
